Holding throughout (type): functional, cell-based
The test system of assay [1] is MIA PaCa-2. The assay can be described thus: Cytotoxicity against human MIAPaCa2 cells assessed as reduction in cell viability incubated for 24 hrs by MTT assay. Conditions: MIA PaCa-2, 24 h. The procedure, abridged:
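MiaPaca_2 (ATCC CRL-1420) cultured in DMEM with 10% FBS, 2.5% horse serum, 1% L-glutamine and 1% penicillin/streptomycin at 37 °C, 5% CO2. Seeding was 20000 cells/well for the 24 h assay. Compounds were tested in triplicate over 10 two-fold dilutions from a 40 μg/mL top concentration, with 0.5% DMSO as negative control. MTT reduction was used for IC50.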
In general terms: Tetrazolium assays rely on reduction of a dye to a coloured formazan, in cell work by metabolically active cells.

Assay [2] deals with HepG2. The assay can be described thus: Cytotoxicity against human HepG2 cells assessed as reduction in cell viability incubated for 24 hrs by MTT assay. To be noted: HepG2, 24 h. In a few lines: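 HepG2 (ATCC) grown in Eagle's MEM with 10% FBS, 2 mM L-glutamine, 1 mM sodium pyruvate and 100 μM nonessential amino acids at 37 °C, 5% CO2. Seeded at 20000 cells/well for the 24 h assay. Compounds were run in triplicate at 10 two-fold dilutions from 40 μg/mL, with 0.5% DMSO maximum. Viability was read by MTT reduction and IC50 determined.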

Assay [3] relates to MCF7. The assay can be described thus: Cytotoxicity against human MCF7 cells assessed as reduction in cell viability incubated for 24 hrs by MTT assay. Conditions: MCF7, 24 h. The procedure, abridged: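 MCF-7 (ATCC HTB-22) kept in MEM with 10% FBS, glutamine, pyruvate and nonessential amino acids plus 0.01 mg/mL bovine insulin at 37 °C, 5% CO2. Plated at 30000 cells/well for the 24 h exposure. Triplicate 10-point, 2-fold serial dilutions from 40 μg/mL were used, with DMSO ≤0.5%. MMS served as positive control. The MTT viability read-out gave the IC50.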

SMILES strings stand for the structures. pIC50: −log10 of the molar value.

The pIC50 is the IC50 on a negative log10 scale, so that one unit is a factor of ten.

`CC[C@H](C)[C@@H](O)C(=O)O[C@@H](C(=O)O[C@@H](C(=O)O[C@@H](C(=O)OC[C@@H](O)[C@@H](O)[C@H](O)CO)[C@@H](C)CC)[C@@H](C)CC)[C@@H](C)CC`: the pIC50 in assay [1], in assay [2] and in assay [3] was below 4.18 in each case.

`CC[C@H](C)[C@@H](O)C(=O)O[C@@H](C(=O)O[C@@H](C(=O)O[C@@H](C(=O)O[C@@H](C(=O)O[C@H](CO)[C@@H](O)[C@H](O)[C@H](O)CO)[C@@H](C)CC)[C@@H](C)CC)[C@@H](C)CC)[C@@H](C)CC`: the negative-log IC50 (pIC50) in assay [1] was below 4.27; in assay [2], 4.44; in assay [3], 4.74.

With `CC[C@H](C)[C@@H](O)C(=O)O[C@@H](C(=O)O[C@@H](C(=O)O[C@@H](C(=O)O[C@@H](C(=O)O[C@H](CO)[C@@H](O)[C@H](O)CO)[C@@H](C)CC)[C@@H](C)CC)[C@@H](C)CC)[C@@H](C)CC`, the pIC50 in assay [1] is 4.44; in assay [2], 4.58; in assay [3], 4.72.

With `CC[C@H](C)[C@@H](O)C(=O)O[C@@H](C(=O)O[C@@H](C(=O)O[C@@H](C(=O)O[C@@H](C(=O)OC[C@@H](O)[C@@H](O)CO)[C@@H](C)CC)[C@@H](C)CC)[C@@H](C)CC)[C@@H](C)CC`, the negative-log IC50 (pIC50) in assay [1] is below 4.24; in assay [2], 4.54; in assay [3], 4.95.

Regarding `CC[C@H](C)[C@@H](O)C(=O)O[C@@H](C(=O)O[C@@H](C(=O)O[C@@H](C(=O)O[C@@H](C(=O)O[C@@H]([C@H](O)[C@H](O)CO)[C@H](O)CO)[C@@H](C)CC)[C@@H](C)CC)[C@@H](C)CC)[C@@H](C)CC`, the results for the negative-log IC50 (pIC50) in assay [1], in assay [2] and in assay [3] were below 4.27, below 4.27 and 4.56, respectively.

For the compound `CC[C@H](C)[C@@H](O)C(=O)O[C@@H](C(=O)O[C@@H](C(=O)O[C@@H](C(=O)O[C@@H](C(=O)OC[C@@H](O)[C@@H](O)[C@H](O)CO)[C@@H](C)CC)[C@@H](C)CC)[C@@H](C)CC)[C@@H](C)CC`, the negative-log IC50 (pIC50) in assay [1] is below 4.26; in assay [2], 4.54; in assay [3], 4.81.

As for `CC[C@H](C)[C@@H](O)C(=O)O[C@@H](C(=O)O[C@@H](C(=O)O[C@@H](C(=O)O[C@@H](C(=O)OC[C@@H](O)[C@@H](O)[C@H](O)[C@H](O)CO)[C@@H](C)CC)[C@@H](C)CC)[C@@H](C)CC)[C@@H](C)CC`, the results for the pIC50 in assay [1], in assay [2] and in assay [3] were below 4.27, below 4.27 and 4.61, respectively.

Turning to `COc1cccc2c1C(=O)c1c(O)c3c(c(O)c1C2=O)C[C@@](O)(C(=O)CO)C[C@@H]3O[C@H]1C[C@H](N)[C@H](O)[C@H](C)O1` [DOXORUBICIN], the results for the negative-log IC50 (pIC50) in assay [1] and in assay [2] were 5.72 and 6.70, respectively.

These data come from ChEMBL document CHEMBL4043076, “Hormonemate Derivatives from Dothiora sp., an Endophytic Fungus” (J Nat Prod, 2017).
